Measurements as given in the RNAGym collection of RNA variant scans (doi:10.1126/science.aae0568).
Fewer inactive variants are shown than the library holds.

B1: tRNA (parent)
chain: GUUCCGUUGGCGUAAUGGUAACGCGUCUCCCUCCUAAGGAGAAGACUGCGGGUUCGAGUCCCGUACGGAACG

Variants of: B1
Test: yeast fitness relative to wild type (ratio to wild type); higher = fitter; tRNA-Arg(CCU), competitive growth, 37 C, YPD
Method in brief: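 For this measurement, the tRNA-Arg(CCU) gene was varied by chemical synthesis at a 3% per-site mutation rate across 69 sites, and each variant was placed at the native genomic locus in Saccharomyces cerevisiae. The pooled strains went through a 24-hour competition in YPD at 37°C in six parallel replicates, with amplicons from start and end populations read by 100-nucleotide paired-end sequencing. Darwinian fitness relative to wild type followed from the change in each genotype's frequency. Genotypes needed ≥ 100 starting reads, and estimates < 0.5 were set to 0.5.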

First: U7A C22G C30U A37G A70G
Second: C29G A37C G63A A65G
The yeast fitness of the first is higher: 0.563 for the first, ≤ 0.5 for the second.

First: C33U A45U G68A
Second: U7C C24U U54A
The yeast fitness of the first is higher: 0.67 for the first, ≤ 0.5 for the second.

C5A A14U C27U C49G and U8A A21C G56C cannot be ordered by yeast fitness: ≤ 0.5 for the first, ≤ 0.5 for the second.

Going from U2C C11A to A15U A20G A43C, the yeast fitness rises from ≤ 0.5 to 0.593.

Compared with C29A C49U, U28C G41C C60A C66U is lower in yeast fitness: 0.627 for the first, ≤ 0.5 for the second.

Going from C4U A57G to C4G A65C A69C, the yeast fitness falls from 0.872 to ≤ 0.5.

First: C5G C49A
Second: C11A C30U C33G A40G
The yeast fitness of the first is higher: 0.624 for the first, ≤ 0.5 for the second.

Compared with C49G A70C, A21C C27U A45C C49U is lower in yeast fitness: 0.845 for the first, ≤ 0.5 for the second.

Going from C24A C60G to U13G C24G A36C A40U G48A, the yeast fitness rises from 0.51 to 0.525.

Compared with U16A A57U C66U, G18A C30A U32A U35G G67A is lower in yeast fitness: 0.528 for the first, ≤ 0.5 for the second.

A14G G17C C22G and C4U G23C U47C C49A G68C cannot be ordered by yeast fitness: ≤ 0.5 for the first, ≤ 0.5 for the second.

First: U2A U54C
Second: C27U C55A G58A
The yeast fitness of the first is higher: 0.932 for the first, ≤ 0.5 for the second.

Compared with A21G G39A U54C A70C, G38A A45C is higher in yeast fitness: ≤ 0.5 for the first, 0.818 for the second.

C11G C24A C66G and U16G U32G C46U C49U cannot be ordered by yeast fitness: ≤ 0.5 for the first, ≤ 0.5 for the second.

Going from C4G G10U A14U C24U C33U G52A to G56U G58C, the yeast fitness rises from 0.544 to 0.75.

Compared with G18A C49A A65U, U35A G38A C61G is lower in yeast fitness: 0.558 for the first, ≤ 0.5 for the second.

Compared with C5G A14U G68C, G6C C24U is higher in yeast fitness: ≤ 0.5 for the first, 0.751 for the second.

Going from C24U C27U to U2C C5U U54C, the yeast fitness falls from 0.972 to ≤ 0.5.

U8A C24G A43G C49U and A20G C24G C27U C62A C66A cannot be ordered by yeast fitness: ≤ 0.5 for the first, ≤ 0.5 for the second.

Going from A57U G67C to G6C C24A C31U G38C, the yeast fitness falls from 0.817 to ≤ 0.5.

First: U2G C61U A70G
Second: U13C C27U C31A U35C C55G C66U A70C
The yeast fitness of the first is higher: 0.795 for the first, ≤ 0.5 for the second.

Compared with U7A C29U C31A A65C, C22G G25C is higher in yeast fitness: 0.655 for the first, 0.977 for the second.

Going from G39U to A15G G67A, the yeast fitness falls from 1 to 0.868.

Compared with C49U C55U A69C, G25C C66U A69C is higher in yeast fitness: 0.665 for the first, 0.685 for the second.

First: G23A C62G
Second: C30A
The yeast fitness of the first is lower: 0.782 for the first, 0.998 for the second.

Going from C30G C34G G39C A69C to C33G C66U, the yeast fitness rises from ≤ 0.5 to 0.787.

C5U C31U C34U and A21U C29A U35A A43U C62U G68C cannot be ordered by yeast fitness: ≤ 0.5 for the first, ≤ 0.5 for the second.

Compared with C4A G6A A65G, C46U C49A C60A A70C is lower in yeast fitness: 0.56 for the first, ≤ 0.5 for the second.

Going from A43C G52A A69U to C24G A36C, the yeast fitness rises from 0.508 to 0.531.

First: A21G U53A
Second: G56A A70C
The yeast fitness of the first is lower: 0.651 for the first, 1.06 for the second.

U7C G41A A42C G50C G67U and G12C C24U G48C G68A A69C cannot be ordered by yeast fitness: ≤ 0.5 for the first, ≤ 0.5 for the second.

C11U A15U C27G A40C and G6C U8A G51A A65U G67A cannot be ordered by yeast fitness: ≤ 0.5 for the first, ≤ 0.5 for the second.

First: G51C U53A
Second: A15U C27G U54A
The yeast fitness of the first is higher: 0.544 for the first, ≤ 0.5 for the second.

First: U16C C60G
Second: C33A C46U U59C G67A G68C
The yeast fitness of the first is higher: 0.658 for the first, ≤ 0.5 for the second.

First: G23A C29U C31U A42G
Second: G12C G56A
The yeast fitness of the first is lower: ≤ 0.5 for the first, 0.838 for the second.

First: G12A A20C
Second: U19G C24A C30U
The yeast fitness of the first is higher: 0.875 for the first, ≤ 0.5 for the second.

U13C C31U A57G U64A C66A A69C and U3C C31U C34U U35A U53A G58A G68A cannot be ordered by yeast fitness: ≤ 0.5 for the first, ≤ 0.5 for the second.

First: U2G C46A C66U
Second: A37G C60U A70U
The yeast fitness of the first is higher: 0.584 for the first, ≤ 0.5 for the second.

A21C C33G G39A and U7A C49A A69C cannot be ordered by yeast fitness: ≤ 0.5 for the first, ≤ 0.5 for the second.

First: C11U G50A A70U
Second: C4U A20G
The yeast fitness of the first is lower: 0.702 for the first, 0.979 for the second.

C5G C49G U53A and C11A U13C C27A cannot be ordered by yeast fitness: ≤ 0.5 for the first, ≤ 0.5 for the second.

C34G A37C C62A and C29G A36G A65C cannot be ordered by yeast fitness: ≤ 0.5 for the first, ≤ 0.5 for the second.

Compared with U16G C24U U28C A36C A65C, A40G G68A is higher in yeast fitness: 0.58 for the first, 0.953 for the second.

First: G10C A42G
Second: G6A C27G A36C A42C A57U U64A A70C
The yeast fitness of the first is higher: 0.57 for the first, ≤ 0.5 for the second.

Going from C24G G25A C31G to C5A U8C C30G C31G A65C, the yeast fitness falls from 0.703 to ≤ 0.5.

Compared with U7A G25A C31U, C33U G56A G58C is higher in yeast fitness: 0.568 for the first, 0.589 for the second.

Going from U3A A21G A65C to G12C A20C A43C, the yeast fitness falls from 0.64 to ≤ 0.5.

G9A U26C A36U G39A and A14G C22G C30G G68A cannot be ordered by yeast fitness: ≤ 0.5 for the first, ≤ 0.5 for the second.

A43U G50A A57G and C5U G17C U26G A69U cannot be ordered by yeast fitness: ≤ 0.5 for the first, ≤ 0.5 for the second.

C4A A21G G51A A69G and U28A A45C C46A cannot be ordered by yeast fitness: ≤ 0.5 for the first, ≤ 0.5 for the second.

First: U3G G68A
Second: U13C A37C U53C
The yeast fitness of the first is higher: 0.851 for the first, 0.599 for the second.

First: A42G C62U A69C
Second: C4G C24A A42G
The yeast fitness of the first is higher: 0.696 for the first, ≤ 0.5 for the second.

Going from U16C U59C G67A to A15C C62U, the yeast fitness rises from ≤ 0.5 to 0.755.

First: A14G G18A U26A G50A
Second: A45U C66G
The yeast fitness of the first is lower: ≤ 0.5 for the first, 0.617 for the second.

First: C31G G51A
Second: C4A C11G G51C
The yeast fitness of the first is higher: 0.749 for the first, ≤ 0.5 for the second.

Compared with G23C C27G C31G, C30A G44A A45C A70U is lower in yeast fitness: 0.608 for the first, ≤ 0.5 for the second.

Compared with C5G C11G G12A C46U, U2G C24G C29G C31G is higher in yeast fitness: ≤ 0.5 for the first, 0.515 for the second.

Going from A37U A45C C46A to C4A C30G C49G, the yeast fitness falls from 0.598 to ≤ 0.5.

Compared with U2G U59C C66A G67A, C5U G25A A70U is higher in yeast fitness: ≤ 0.5 for the first, 1.05 for the second.

Compared with C4A A21G C33U G51C, A21G C27U G56C is higher in yeast fitness: ≤ 0.5 for the first, 0.57 for the second.

A14U A37U A40C A42G and U19C A20C C33U U35A C49A A69U cannot be ordered by yeast fitness: ≤ 0.5 for the first, ≤ 0.5 for the second.

C5A A65C G68C and G17A C22G C27A A45U G56C G63C G67C cannot be ordered by yeast fitness: ≤ 0.5 for the first, ≤ 0.5 for the second.

Compared with A37G G44A, G10C A43G is higher in yeast fitness: 0.73 for the first, 0.739 for the second.

Compared with C11U U16C G25A, A14G U28C U32C C33U G56A is lower in yeast fitness: 0.9 for the first, ≤ 0.5 for the second.

Compared with C4G A42G A45U U54C C55G C61A, A15U G58C C66U is higher in yeast fitness: ≤ 0.5 for the first, 0.631 for the second.

A14U A36U A45G and G23A U47A U64A cannot be ordered by yeast fitness: ≤ 0.5 for the first, ≤ 0.5 for the second.

First: U19C C30G
Second: C31A U53A A65U
The yeast fitness of the first is higher: 0.645 for the first, ≤ 0.5 for the second.

C22G C34U C60U C62U A70C and U13A G52A C55U cannot be ordered by yeast fitness: ≤ 0.5 for the first, ≤ 0.5 for the second.

C27A C34G A42G G50A and C11G C34U C66U cannot be ordered by yeast fitness: ≤ 0.5 for the first, ≤ 0.5 for the second.

First: G48A G63A A70U
Second: G6A A45C A70G
The yeast fitness of the first is higher: 0.811 for the first, 0.536 for the second.

Going from C62G A69U to C22U A57U, the yeast fitness falls from 0.839 to 0.617.

G25C A37U G48A C61U and G12C C24G A40G cannot be ordered by yeast fitness: ≤ 0.5 for the first, ≤ 0.5 for the second.

C24U C31G C55A A57U U59C C60U and C4U C31U A43U G48A U53A cannot be ordered by yeast fitness: ≤ 0.5 for the first, ≤ 0.5 for the second.

Going from C46A U47A to A20U C31A G41A, the yeast fitness falls from 1.04 to ≤ 0.5.

First: C4A U53C G67C
Second: C11G C31G C55G C60A
The yeast fitness of the first is higher: 0.537 for the first, ≤ 0.5 for the second.

C11U G18C C29A G67C and G9A C24A C49A A57C cannot be ordered by yeast fitness: ≤ 0.5 for the first, ≤ 0.5 for the second.

First: U2G G9A A69U
Second: G18C A37C C49G A70G
The yeast fitness of the first is higher: 0.577 for the first, ≤ 0.5 for the second.

Going from A21G U26C A40U C49U to G12C C55U, the yeast fitness rises from ≤ 0.5 to 0.734.

Compared with A43G A45U G63A, G10A U35G A37U is lower in yeast fitness: 0.613 for the first, 0.551 for the second.

Going from C27U G67C to A15C G17C C31A G44C A70G, the yeast fitness falls from 0.771 to ≤ 0.5.

Compared with C61U U64A, G6A A21C A42G is higher in yeast fitness: 0.606 for the first, 0.692 for the second.

Going from C24G A36C C49U A70C to C31A G67U, the yeast fitness rises from ≤ 0.5 to 0.755.

First: U8C U32G C49G
Second: C22A C60G
The yeast fitness of the first is lower: ≤ 0.5 for the first, 0.57 for the second.

In the case of U13C G23C A36C G39A, the yeast fitness is reported as 0.611.
